Values without a mark were called inactive. Activity calls are given as the source filed them.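 Rule for the calls: active = inhibition above 10%; inactive = the rest.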
Biological target: Hexokinase-4 (Homo sapiens) (UniProt P35557)
Assay: human glucokinase inhibition, counter-screen for TbHK1 inhibitor project, biochemical, recombinant hGlck (AID 492951)
Conditions: G6PDH-coupled NADH absorbance 340 nm, at 10 µM; stronger effect = higher value
How it was run: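 Test system: purified recombinant human glucokinase (HK4) with G6PDH coupling enzyme / Reagent: 20 mM glucose as reaction starter, plus 1 mM ATP / Timing: 10 min room-temperature compound-enzyme preincubation before glucose addition / Measured by: A340 of NADH / Repeats: three replicates per compound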

Hexokinase-4 (Homo sapiens), sequence (P35557 whole entry, looked up): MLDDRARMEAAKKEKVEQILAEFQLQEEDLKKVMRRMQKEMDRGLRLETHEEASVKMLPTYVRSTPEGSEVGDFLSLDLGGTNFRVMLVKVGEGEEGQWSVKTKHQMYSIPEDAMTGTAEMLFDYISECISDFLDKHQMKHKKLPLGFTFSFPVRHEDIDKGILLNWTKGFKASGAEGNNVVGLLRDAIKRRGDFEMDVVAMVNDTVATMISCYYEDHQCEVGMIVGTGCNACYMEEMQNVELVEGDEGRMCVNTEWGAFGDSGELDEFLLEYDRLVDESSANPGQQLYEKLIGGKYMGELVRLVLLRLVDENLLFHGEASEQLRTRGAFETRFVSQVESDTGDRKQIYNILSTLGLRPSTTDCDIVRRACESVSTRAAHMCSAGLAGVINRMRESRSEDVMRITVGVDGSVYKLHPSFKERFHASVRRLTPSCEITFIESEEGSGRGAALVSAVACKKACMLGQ

| SMILES | inhibition | outcome |
| --- | --- | --- |
| COc1cccc(-n2sc3ccccc3c2=O)c1 | 49.9% (active) | – |
| O=c1c2cc(N3CCOCC3)ccc2sn1-c1ccccc1 | – | inactive |
| CCCCCC(=O)Nc1cc(Cl)ccc1C(=O)O | – | inactive |
| COc1ccc(C(=O)Nc2ccccc2C(=O)O)cc1 | – | inactive |
| O=c1c2ccccc2sn1-c1ccccc1F | 28.9% (active) | – |
| Cc1ccc(C(=O)Nc2cc(Cl)ccc2C(=O)O)c(C)c1 | 12.5% (active) | – |
| N#Cc1ccc(NC(=O)Cn2sc3ccccc3c2=O)cc1 | – | inactive |
| CC(C)c1ccc(C(=O)Nc2cc(Cl)ccc2C(=O)O)cc1 | – | inactive |
| O=C(Nc1cc(Cl)ccc1C(=O)O)c1ccc(C(F)(F)F)cc1 | – | inactive |
| O=C(Nc1cc(Cl)ccc1C(=O)O)c1ccc(OC(F)(F)F)cc1 | 13.1% (active) | – |
| O=C(Cn1sc2ccccc2c1=O)Nc1ccccc1Br | 9% | – |
| COc1ccc(C(=O)Nc2cc(Cl)ccc2S(N)(=O)=O)cc1 | 11.1% (active) | – |
| COc1cccc(C(=O)Nc2cc(Cl)ccc2C(=O)O)c1 | – | inactive |
| COc1ccc(CC(=O)Nc2cc(Cl)ccc2C(=O)O)cc1 | – | inactive |
| O=C(Cn1sc2ccccc2c1=O)N1CCCCC1 | – | inactive |
| COc1ccc(C(=O)Nc2c(C(=O)O)ccc(Cl)c2Cl)cc1 | 10.6% | – |
| O=C(Nc1ccccc1)c1cc(F)ccc1S | 3.6% | – |
| COc1ccc2sn(-c3ccccc3)c(=O)c2c1 | 13.6% (active) | – |
| O=C(c1ccccc1)n1sc2ccccc2c1=O | – | inactive |

| SMILES | inhibition | outcome |
| --- | --- | --- |
| COc1ccc(C(=O)Nc2cc(C(F)(F)F)ccc2C(=O)O)cc1 | 10.5% (active) | – |
| COc1ccc(S(=O)(=O)Nc2cc(Cl)ccc2C(=O)O)cc1 | – | inactive |
| COc1ccc(C(=O)Nc2cc(Cl)ccc2C(=O)O)cc1OC | 20.1% (active) | – |
| O=c1c2c(Br)cccc2sn1-c1ccccc1 | 12.5% (active) | – |
| COc1ccc(C(=O)Nc2cc(I)ccc2C(=O)O)cc1 | – | inactive |
| CCC(C)(C)c1ccc(C(=O)Nc2cc(Cl)ccc2C(=O)O)cc1 | 26% (active) | – |
| O=C(O)c1ccc(Cl)cc1NC(=O)c1coc2ccccc12 | – | inactive |
| O=C(Cn1sc2ccccc2c1=O)N1CCOCC1 | – | inactive |
| O=c1cc(-c2ccccc2)sn1-c1ccccc1 | – | inactive |
| COc1ccc(C(=O)Nc2cc(Cl)c(Br)cc2C(=O)O)cc1 | 22.3% (active) | – |
| O=c1c2ccccc2on1-c1ccccc1 | – | inactive |
| COc1ccc(C(=O)Nc2ccccc2-c2nn[nH]n2)cc1 | – | inactive |
| O=C(Nc1ccc([N+](=O)[O-])cc1Cl)c1cc(Cl)ccc1O | 32.1% (active) | – |
| O=C1c2ccccc2S(=O)N1c1ccc(Cl)cc1 (stereo not drawn) | 37.2% (active) | – |
| COc1ccc2c(=O)n(-c3ccccc3)sc2c1 | – | inactive |
| O=C(Nc1cc(Cl)ccc1C(=O)O)c1ccc(Cc2ccccc2)cc1 | – | inactive |
| COc1ccc(C(=O)NC(CC(=O)O)c2cccc(Cl)c2)cc1 (stereo not drawn) | – | inactive |
| O=c1c2cc(C(F)(F)F)ccc2sn1-c1ccccc1 | 45.7% (active) | – |
| CCOC(=O)Cn1sc2ccccc2c1=O | – | inactive |

Source: PubChem BioAssay AID492951 (Molecular Libraries Program, Specialized Chemistry Center, …, 2010)
